# This is a sample that favours compounds with a hit; in the whole collection about 7.6% have one here.
# M1 antagonist: antagonists of rat M1 muscarinic receptor; B-score at 10 µM; CHO-M1 cells, Fluo-4 calcium, ACh EC80 antagonist mode; hits give low values; 64,000 tested, 3.4% active; Muscarinic acetylcholine receptor M1 (Rattus norvegicus), P08482; AID 628, 2007;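 active = calcium fluorescence response, raw or row-and-column corrected B-score, differing from the plate sample mean either way at a set confidence level, mostly lower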
# D1 allo mod: D1 CRE-luciferase signal change, two-sided – cell-based, HEK293 D1, dopamine EC30, D1 allosteric modulator project, primary screen; D(1A) dopamine receptor (Homo sapiens), P21728; dopamine EC30 potentiation; actives deviate in either direction; B-score at 10 µM; 58,000 tested, 5.9% active;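 active = luminescence count or its row- and column-corrected plate score outside the 99.7% band of the plate's sample wells, on either side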
# M1 agonist: M1 muscarinic receptor agonists, primary screen, CHO-M1 cells, Fluo-4 calcium, agonist mode. Fluo-4 calcium fluorescence; hits give high values. B-score at 10 µM. 64,000 tested, 3% active;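 active = fluorescence rise, raw or as B-score row- and column-corrected plate score, outside the 99.7% band of its plate's samples, either direction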
# Jurkat tox 60K: cytotoxicity toward Jurkat T cells, primary screen, cytotoxicity control, cell-based, Jurkat E6.1, 60K MLSMR library. Jurkat E6.1 viability, ATP luminescence, 48 h. inhibition, % at 4 µM. 56,000 tested, 1.2% active. AID 463, 2006;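 active = inhibition above the mean inhibition of all tested compounds plus 3 SD, cut at about 28% in these data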
# HEK293 NFkB inh: inhibitors of PMA/ionomycin-induced NF-kB reporter, primary screen, antigen receptor NF-kB inhibitor project, cell-based, HEK-293 luciferase reporter, luminescence; HEK-293 NF-kB luciferase reporter; inhibition, % at 3 µM; 62,000 tested, 0.21% active;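 active = inhibition above the mean of all tested compounds plus 3 SD, cut at about 40% in these data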;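 note: 0% = stimulated DMSO wells and 100% = 10 µM reference inhibitor 5653914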
#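 Reagent: PMA plus ionomycin mix as NF-kB-activating stimulus. Assay system: NF-kB luciferase reporter HEK-293 cells. Technique: luminescence from luciferase substrate reagent. Incubation: 1 h compound pre-incubation, 16 h PMA/ionomycin at 37 °C. Benchmarks: DMSO only as uninhibited control, 10 µM reference inhibitor as full inhibition. Repeats: tested once.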
# DAT uptake mod: changed hDAT dopamine uptake under cocaine IC80, either direction, primary screen, cocaine antagonist project, cell-based, LLC-PK1 hDAT, [14C]-dopamine uptake, MLSMR | Sodium-dependent dopamine transporter (Homo sapiens), Q01959 | LLC-PK1 hDAT cells, [14C]-dopamine uptake with cocaine IC80; actives deviate in either direction | B-score at 10 µM | 110,000 tested, 1.3% active | AID 449768, 2010;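 active = Z score or B-score, a plate-position-corrected score, falls beyond the plate's 99.7% confidence bounds, in either direction; inactive = both scores lie inside the 99.7% bounds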;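 note: scored against the spread of the other compound wells on the same plate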
# Target sequence (Q01959 whole entry, looked up): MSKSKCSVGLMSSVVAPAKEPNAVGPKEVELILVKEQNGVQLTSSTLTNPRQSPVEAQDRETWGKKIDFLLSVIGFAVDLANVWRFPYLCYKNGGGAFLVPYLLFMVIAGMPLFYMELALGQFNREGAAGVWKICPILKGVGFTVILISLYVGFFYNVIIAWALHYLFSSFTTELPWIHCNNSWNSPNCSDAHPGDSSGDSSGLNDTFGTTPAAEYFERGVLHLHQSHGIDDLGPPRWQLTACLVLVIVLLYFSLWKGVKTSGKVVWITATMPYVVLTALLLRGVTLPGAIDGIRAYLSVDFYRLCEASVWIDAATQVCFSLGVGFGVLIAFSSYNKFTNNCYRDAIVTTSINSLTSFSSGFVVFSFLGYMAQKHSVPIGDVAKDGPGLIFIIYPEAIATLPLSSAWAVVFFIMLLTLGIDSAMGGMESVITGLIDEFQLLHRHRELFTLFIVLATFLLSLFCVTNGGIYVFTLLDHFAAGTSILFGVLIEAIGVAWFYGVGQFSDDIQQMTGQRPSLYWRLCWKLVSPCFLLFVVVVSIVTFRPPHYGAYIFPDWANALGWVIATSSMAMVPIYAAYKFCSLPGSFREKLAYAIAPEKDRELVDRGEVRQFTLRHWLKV
# An asterisk follows results filed as active; x = not tested or not shown.
SMILES,M1 antagonist,D1 allo mod,M1 agonist,Jurkat tox 60K,HEK293 NFkB inh,DAT uptake mod
CCN(CC)S(=O)(=O)c1csc(C(=O)NCc2ccccc2)c1,0.0177,x,0.833,x,8.0,2.64*
O=CN1CCN(C(=O)c2ccccc2F)CC1,-0.806,-3.2*,-0.52,1.4,4.3,0.0466
CCSC1=C(C#N)C(c2ccccc2Cl)C(C(=O)c2cccs2)C(O)(C(F)(F)F)N1 (stereo not drawn),x,x,x,x,x,0.973
COc1cccc(/C=N/NC(=O)CO/N=C(\C)c2cccs2)c1OC,x,x,x,x,x,3.17*
CSC1=Nc2sc3c(c2C2=NCCN12)CCCC3,-11.2*,0.127,0.126,7.9,16.3,x
CCN(c1ccccc1)S(=O)(=O)c1ccc(F)c(C(=O)O)c1,0.0214,-0.138,0.298,-3.1,4.7,-2.05
COc1ccc(S(=O)(=O)NC(CC(=O)N2CCc3ccccc32)c2ccco2)cc1 (stereo not drawn),x,x,x,9.4,7.7,0.465
COC(=O)C1=C(C)N=C2SC(C)C(=O)N2C1c1cccc(F)c1 (stereo not drawn),-0.0564,-0.765,-0.013,x,x,0.288
O=c1c2ccccc2ncn1Cc1nc2ccccc2s1,0.715,0.0255,-1.1,x,19.5,0.494
COCc1cc(C2C(C(=O)c3ccco3)=C(O)C(=O)N2CCOCCO)ccc1O (stereo not drawn),0.473,-0.459,-0.595,0.6,19.1,-0.826
CC(C)CC(=O)Nc1nc2ccc(S(=O)(=O)N3CCOCC3)cc2s1,x,x,x,x,x,-0.953
CC(=O)C1C(=O)CC(C)(O)C(C(C)=O)C1c1ccc(N(C)C)cc1 (stereo not drawn),0.166,-1.23,0.579,-2.6,16.5,1.83
CCOc1cc(OCC)cc(C(=O)O)c1,x,x,x,x,x,0.729
Cn1nc(-c2ccc(Cl)cc2)nc2c(=O)n(C)c(=O)nc1-2,x,x,x,x,x,-4.45*
COc1ccc(C(=O)Nc2ccc(S(=O)(=O)Nc3nccnc3OC)cc2)cc1OC,-18.7*,-0.311,25*,-0.9,-5.6,-0.607
O=C1C2C(C(=O)N1c1ccc3c(c1)OCO3)C1C=CC2C12CC2 (stereo not drawn),-0.0442,-0.74,-0.0766,x,x,0.341
O=S(=O)(c1cccc(-c2nnc(SCc3ccc(Cl)cc3)o2)c1)N1CCCCC1,-0.238,x,1,-5.5,11.5,-0.474
Nc1ccc(-c2nc3c(Cl)cc(N)cc3[nH]2)cc1,0.777,-2.62*,0.413,9.1,15.8,1.7
CCOC(=O)N1CCN(c2c(F)cc3[nH]c(=S)[nH]c3c2Br)CC1,-0.0616,0.956,0.126,85.4*,8.5,0.0753
Clc1ccc2nc(NC3=NCN(CCN4CCOCC4)CN3)nc(-c3ccccc3)c2c1,-15*,-0.321,0.8,11.5,-2.5,x
N#Cc1ccc(C23CC4(C2)[C@H](CN(Cc2ccc(-c5ccccc5)cc2)[C@@H]4c2ccccc2)C3c2ccccc2)cc1 (stereo partly drawn),x,x,x,x,x,0.22
COc1ccccc1NC(NC(=O)c1ccco1)C(=O)c1ccccc1 (stereo not drawn),-0.077,x,-0.0435,0.0,12.3,34.9*
CCOC(=O)c1c(C)n(C)c2ccc(OCC(O)CN3CCCCCC3)cc12 (stereo not drawn),-0.789,x,0.604,0.7,11.3,1.51
COc1cc(/C=N/NC(=O)COc2ccc(Cl)cc2)ccc1OS(=O)(=O)c1ccc(C)cc1,x,x,x,x,x,-8.28*
Cn1c(SCC(=O)N2CCCc3ccccc32)nnc1-c1c[nH]c2ccccc12,0.178,-0.403,-0.12,0.9,2.3,3.56*
SMILES,M1 antagonist,D1 allo mod,M1 agonist,Jurkat tox 60K,HEK293 NFkB inh,DAT uptake mod
C=CCN1C=C2C(=O)C(C)(OC(=O)CC)C(=O)C=C2C=C1CCCC (stereo not drawn),x,x,x,x,x,-2.76*
CCCCOc1ccc(C(=O)N2CCCC2)cc1,x,x,x,x,x,0.445
COCCCNC(CC(=O)Nc1ccc(OC)cc1OC)C(=O)O (stereo not drawn),1.2,-0.228,0.455,-3.0,9.2,-0.279
O=C(c1ccco1)N1CCN(C(c2ccccc2Cl)c2nnnn2Cc2ccco2)CC1 (stereo not drawn),-0.627,x,11.8*,2.6,11.0,0.306
COc1ccc(CNS(=O)(=O)c2ccc(OC)cc2)cc1,0.105,0.0801,0.749,-3.4,18.2,1.31
O=C(CN1C(=O)CCC1=O)NCC12CC3CC(CC(C3)C1)C2,x,x,x,x,x,-2.03
CCOc1ncccc1C(=O)OCC(=O)N1CC(=O)Nc2ccccc21,0.712,-0.48,-0.799,-7.0,8.7,0.932
CCOC(=O)NCc1ccc(CNC(=O)OCC)cc1,-0.158,-0.0404,-0.179,2.8,15.2,-0.542
O=C(O)c1cccc(COc2ccc(CO)cc2Cl)c1,-1.81,-7.1*,0,7.1,94.0*,-1.82
CC(c1ccccc1)N1CCn2c(nc3cc(NC(=O)c4cccs4)ccc32)C1 (stereo not drawn),x,x,x,x,x,2.74*
CCC1CCCCN1c1nc2c(c(=O)n(C)c(=O)n2C)n1CCSc1nc2ccccc2o1 (stereo not drawn),-0.712*,x,0.195,1.7,9.7,x
O=C(CSc1nnc(Cc2ccccc2)n1-c1ccc(F)cc1)N1CCOCC1,0.369,-0.203,-1,-5.4,-7.8,1.39
Cc1ccc(C)c(Cn2nnc3c(=O)[nH]c(C4CCCN(C(=O)C5CCCCC5)C4)nc32)c1 (stereo not drawn),0.484,1.27,-0.943,7.0,-2.1,3.97*
COc1ccc(Nc2ccc3c(c2)=NC2(CCCCC2)[N+]=3[O-])cc1,-2.37,-2.72*,-0.131,x,x,0.529
Cc1cc(C)n2cc(CSc3nc4cc(Cl)ccc4o3)nc2n1,-0.509,2.13,-1.84,0.3,21.3,4.04*
COc1cccc(-n2ccnc2SCC(=O)Nc2cc(OC)ccc2OC)c1,1.08,0.444,-0.0582,-1.9,-13.5,1.52*
Cc1nnc(N(Cc2ccco2)C(=O)c2cccc(C#N)c2)s1,-0.0278,-0.0145,-0.0236,x,7.1,-0.072
COc1ccc(C(=O)CN2C(=O)NC(C)(c3ccccc3)C2=O)cc1OC (stereo not drawn),x,x,x,x,x,0.186
COCCn1nnnc1C(c1ccc2ncccc2c1)N1CCc2ccccc21 (stereo not drawn),x,1.19,x,8.2,14.3,0.00802
O=C1C2=C(SCCS2)C(=O)N1CCCO,0.101,-1.41,7.9*,0.1,8.5,x
CCN=C(NCC)SC1CC(=O)N(c2ccc(OCC)cc2)C1=O (stereo not drawn),x,x,x,x,x,-0.631
CCCCn1c(=O)cc(N2CCOCC2)[nH]c1=O,0.0163,0.298,-0.151,-1.5,0.6,-0.701
COC(=O)CSC1=C(C#N)C(c2ccccc2F)CC(=O)N1 (stereo not drawn),-0.0449,-0.406,0.772,3.6,1.6,-0.0805
COc1ccc(NC(=O)CCSc2nnc(C)s2)cc1,x,-0.206,x,x,x,-0.582
CCOC(=O)c1ccccc1-c1csc(NS(=O)(=O)c2ccc(Cl)cc2)n1,x,x,x,x,x,-4.8*
Cc1ccsc1/C=N/n1c(-c2cccnc2)n[nH]c1=S,x,x,x,x,x,-1.01
O=C(Nc1nc(-c2ccc3c(c2)OCCO3)cs1)c1ccc(S(=O)(=O)N2CCCCC2)cc1,-0.294,-0.617,-0.352,72.4*,33.7,0.00748
CC(CCc1ccco1)NC(=O)Nc1cccc(F)c1 (stereo not drawn),-0.00549,-0.26,-0.478,-11.2,-3.4,-2.59*
COc1ccc(OC)c(NC(=O)CSc2nnnn2-c2ccc3c(c2)OCO3)c1,0.0471,1.38,-0.0169,2.1,4.9,-3.51*
Cc1cccc(NC(=S)NC2CC3CCCC(C2)N3CC(C)C)c1C (stereo not drawn),x,x,x,x,x,0.277

# Bioassay records: PubChem BioAssay, several laboratories
